The source of these data is ChEMBL document CHEMBL4190170, “Improved Antiviral Activity of a Polyamide Against High-Risk Human Papillomavirus Via N-Terminal Guanidinium Substitution” (Medchemcomm, 2016).

The source made the active and inactive calls. The rule behind the calls is not given here. A value given as a limit tells only on which side of the number the result lay.

One may read the Kd as the equilibrium constant for the complex coming apart. As a reminder, the IC50 is the concentration that inhibits the measured activity by half. As usually defined, the IC90 is the point of the concentration-response curve where the effect stands at 90%.

Assay [1] is described as follows: (§1) Binding affinity to HPV 18 CCTGG TATTAGTCAT TTTCC LCR DNA (7606 to 7615 nucleotides) after 4 hrs by DNase I footprinting assay. The arrangement: species or system human papillomavirus 18. The procedure, abridged:
(§2)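 Kd values derived from DNase I footprinting of HPV18 LCR DNA, each run at least in triplicate. Sites are read as the polyamide binding block flanked by 5 nt on each side.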

In assay [2] the test system is human papillomavirus 18. The assay is described as §1. In short, it runs like this:
as §2

The test system of assay [3] is Human papillomavirus. Briefly: Antiviral activity against HPV 31 infected in mouse 3T3 cells assessed as decrease in viral DNA after 48 hrs by qRT-PCR analysis. The format is functional, organism-based, Human papillomavirus type 31. Conditions: NIH3T3, 48 h. In short, it runs like this: (§3)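 Assays run side by side over a range of polyamide concentrations for two days. Pseudo IC50 and IC90 are the polyamide concentrations that give a 50% or 90% drop in viral DNA.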
For orientation: In qPCR the cycle at which signal appears reflects the starting amount.

Assay [4] has as its system Human papillomavirus. The assay can be described thus: Antiviral activity against HPV 18 infected in mouse 3T3 cells assessed as decrease in viral DNA after 48 hrs by qRT-PCR analysis. Conditions: NIH3T3, 48 h. The format is functional, organism-based, human papillomavirus 18. The procedure, abridged: as §3
The nature of assay [5]: Binding affinity to HPV 18 CTTTGGCGCATATAA GGCGC LCR DNA (7585 to 7594 nucleotides) after 4 hrs by DNase I footprinting assay. The arrangement: species or system human papillomavirus 18. In short, it runs like this:
as §2

Assay [6] in a line: Binding affinity to HPV 18 ACATA TTTTGAACAA TTGGC LCR DNA (7559 to 7568 nucleotides) after 4 hrs by DNase I footprinting assay. The arrangement: species or system human papillomavirus 18. In short, it runs like this:
as §2

Assay [7] deals with human papillomavirus 18. Briefly: Binding affinity to (7619 nucleotide) of HPV 18 CCT GGT ATTAG TCATT TTCCTG TCCAGGT LCR DNA at 5 nM after 4 hrs by DNase I footprinting assay. The procedure, abridged:
as §2

The subject of assay [8] is Human papillomavirus. Briefly: Antiviral activity against HPV 16 infected in mouse 3T3 cells assessed as decrease in viral DNA after 48 hrs by qRT-PCR analysis. The format is functional, organism-based, Human papillomavirus 16. To be noted: NIH3T3, 48 h. In short, it runs like this: as §3
Assay [9] relates to human papillomavirus 18. Briefly: Binding affinity to HPV 18 CCT GG TATTAGTCATTTTCCTG TCCA G GT LCR DNA (7606 to 7615 nucleotide) at 50 nM after 4 hrs by DNase I footprinting assay. In short, it runs like this: as §2
Assay [10] has as its system human papillomavirus 18. Briefly: Binding affinity to HPV 18 CCT GGT ATTAG TCATT TTCCTG TCCAGGT LCR DNA (7619 to 7626 nucleotide) at 5 nM after 4 hrs by DNase I footprinting assay. The procedure, abridged: as §2
Assay [11] relates to human papillomavirus 18. The assay can be described thus: Binding affinity to HPV 18 5'-TAGTCATTTT-3' LCR DNA (7609 to 7618 nucleotides) after 4 hrs by DNase I footprinting assay. The procedure, abridged:
as §2

With `CN(CCCN)CCCNC(=O)CCNC(=O)c1cc(NC(=O)c2cc(NC(=O)c3cc(NC(=O)c4cc(NC(=O)CCNC(=O)c5cc(NC(=O)c6cc(NC(=O)CCCNC(=O)c7cc(NC(=O)c8cc(NC(=O)c9cc(NC(=O)CCNC(=O)c%10cc(NC(=O)c%11cc(NC(=O)c%12nc(N=C(N(C)C)N(C)C)cn%12C)cn%11C)cn%10C)cn9C)cn8C)cn7C)cn6C)cn5C)cn4C)cn3C)cn2C)cn1C`, the Kd in [1] amounted to 1.2 nM; in assay [5], 3.2 nM; in [6], 1.1 nM. For the same compound, the outcome in the assay on human papillomavirus 18 [2] and in the assay with human papillomavirus 18 [9] was Active. The results for the IC50 in the assay on Human papillomavirus [3], in the assay on Human papillomavirus [4] and with Human papillomavirus [8] were 130 nM, 200 nM and 300 nM, respectively. The IC90 in the assay with Human papillomavirus [3] is 900 nM; in the assay with Human papillomavirus [4] it was > 10000 nM; with Human papillomavirus [8], > 10000 nM. Besides, the outcome in the assay with human papillomavirus 18 [7] was inactive.
For `CN(CCCN)CCCNC(=O)CCNC(=O)c1cc(NC(=O)c2cc(NC(=O)c3cc(NC(=O)CCNC(=O)c4cc(NC(=O)c5cc(NC(=O)c6cc(NC(=O)CCNC(=O)c7cc(NC(=O)c8cc(NC(=O)CCNC(=O)c9cc(NC(=O)c%10cc(NC(=O)CCCNC(=O)c%11cc(NC(=O)c%12cc(NC(=O)c%13cc(NC(=O)CCNC(=O)c%14cc(NC(=O)c%15cc(NC(=O)c%16nccn%16C)cn%15C)cn%14C)cn%13C)cn%12C)cn%11C)cn%10C)cn9C)cn8C)cn7C)n(C)c6)n(C)c5)n(C)c4)n(C)c3)n(C)c2)n(C)c1`, the IC50 came to 30 nM in the assay on Human papillomavirus [3], 56 nM in the assay on Human papillomavirus [4] and 36 nM with Human papillomavirus [8]. The figures for the IC90 in the assay with Human papillomavirus [3], in the assay on Human papillomavirus [4] and with Human papillomavirus [8] were 510 nM, 1500 nM and 350 nM, respectively.
As for `CN(CCCN)CCCNC(=O)CCNC(=O)c1cc(NC(=O)c2cc(NC(=O)c3cc(NC(=O)c4cc(NC(=O)CCNC(=O)c5cc(NC(=O)c6cc(NC(=O)CCCNC(=O)c7cc(NC(=O)c8cc(NC(=O)c9cc(NC(=O)CCNC(=O)c%10cc(NC(=O)c%11cc(NC(=O)c%12nc(N=C(N)N)cn%12C)cn%11C)cn%10C)cn9C)cn8C)cn7C)cn6C)cn5C)cn4C)cn3C)cn2C)cn1C`, the Kd in assay [1] is 1 nM; in [5] it was 2.2 nM; in assay [6], 1 nM. Besides, the outcome in the assay on human papillomavirus 18 [2], in the assay with human papillomavirus 18 [10] and in the assay with human papillomavirus 18 [11] was Active. Further, the results for the IC50 in the assay on Human papillomavirus [3], with Human papillomavirus [4] and in the assay on Human papillomavirus [8] were 140 nM, 200 nM and 100 nM, respectively. Also, the IC90 turned out to be 800 nM in the assay on Human papillomavirus [3], 900 nM in the assay on Human papillomavirus [4] and 380 nM in the assay with Human papillomavirus [8].
Turning to `CN(CCCN)CCCNC(=O)CCNC(=O)c1cc(NC(=O)c2cc(NC(=O)c3cc(NC(=O)c4cc(NC(=O)CCNC(=O)c5cc(NC(=O)c6cc(NC(=O)CCCNC(=O)c7cc(NC(=O)c8cc(NC(=O)c9cc(NC(=O)CCNC(=O)c%10cc(NC(=O)c%11cc(NC(=O)c%12nccn%12C)cn%11C)cn%10C)cn9C)cn8C)cn7C)cn6C)cn5C)cn4C)cn3C)cn2C)cn1C`, the Kd in assay [1] was found to be 0.9 nM; in [5], 2.7 nM; in [6] it was 0.9 nM. Besides, the result in the assay on human papillomavirus 18 [2] and with human papillomavirus 18 [11] was Active. Further, the concentration for half-maximal inhibition (IC50) came to 100 nM in the assay on Human papillomavirus [3], 700 nM in the assay with Human papillomavirus [4] and 100 nM in the assay with Human papillomavirus [8]. Further, the IC90 in the assay with Human papillomavirus [3] is 1000 nM; with Human papillomavirus [4], > 10000 nM; in the assay on Human papillomavirus [8] it was 1100 nM.
